# Source: PubChem
# This is a sample that favours compounds with a hit; in the whole collection about 1.9% have one here.
# ASAP1 inh: inhibitors of human ASAP1 ArfGAP activity, primary screen, biochemical, fluorescence polarization; ASAP1-stimulated ARF1 GTP hydrolysis, GDP FP detection; inhibition, % at 16.5 µM; 0.19% of 360,000 active; AID 624377, 2012; in the data active = inhibition above about 25%;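 note: 0% = vehicle with enzyme and substrate and 100% = no enzyme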
# Target sequence (Q9ULH1 325-724 limits assumed): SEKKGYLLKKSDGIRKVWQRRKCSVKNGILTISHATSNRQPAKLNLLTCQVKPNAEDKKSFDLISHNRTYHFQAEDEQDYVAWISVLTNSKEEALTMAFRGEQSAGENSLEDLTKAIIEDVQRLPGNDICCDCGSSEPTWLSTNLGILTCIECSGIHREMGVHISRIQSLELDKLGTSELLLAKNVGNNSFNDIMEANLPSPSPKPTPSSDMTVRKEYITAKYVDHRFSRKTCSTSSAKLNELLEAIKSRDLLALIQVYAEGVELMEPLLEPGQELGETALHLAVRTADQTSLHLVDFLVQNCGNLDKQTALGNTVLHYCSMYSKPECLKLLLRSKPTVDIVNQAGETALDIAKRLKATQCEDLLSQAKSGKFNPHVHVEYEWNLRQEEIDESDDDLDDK
# Efflux pump mplx: inhibitors of Candida efflux pumps in yeast, primary screen, S. cerevisiae, Nile Red, multiplex; S. cerevisiae Candida pump triplex; inhibition, % at 10 µM; 0.44% of 330,000 active;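 active = plate passing quality check with inhibition over a set limit, or well fluorescence over plate mean plus 4 SD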;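 note: Nile Red retained in pooled yeast measured as flow cytometry median fluorescence; 0% = buffer negative control and 100% = Enniatin B positive control; higher means more Nile Red kept so more efflux inhibition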
# ARFGAP1 inhibitor: inhibitors of rat ARFGAP1 GAP activity, primary screen, biochemical, fluorescence polarization, GDP tracer; ADP-ribosylation factor GTPase-activating protein 1 (Rattus norvegicus), Q62848; Arfgap1-stimulated ARF1 GTP hydrolysis, GDP FP detection; inhibition, % at 16.5 µM; 0.26% of 360,000 active;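 active = inhibition above a per-plate limit, mean inhibition of low control wells plus 3 SD, cut at about 25% in these data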;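 note: 0% = DMSO wells with enzyme and 100% = wells lacking Arfgap1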
# Target sequence (Q62848 1-136 limits assumed): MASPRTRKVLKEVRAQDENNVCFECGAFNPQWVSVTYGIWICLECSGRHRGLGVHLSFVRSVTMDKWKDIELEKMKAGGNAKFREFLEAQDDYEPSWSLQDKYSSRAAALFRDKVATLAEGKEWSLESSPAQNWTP
#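 Assay system: purified rat His6-Arfgap1 residues 1-136 (GAP domain); Reagent: human Δ17 ARF1 bound to GTP; Dosing: 16.5 µM single point, 1.26% DMSO; Times: GTP hydrolysis reaction 2 h at 25 °C; Signal: FP, GDP Alexa 633 tracer displaced from anti-GDP antibody, 620/688 nm; Measure: % inhibition from polarization.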
# Rtt109 Vps75: inhibitors of C. albicans Rtt109/Vps75 HAT, primary screen, biochemical, ThioGlo CoA-SH fluorescence, plate reader; Histone acetyltransferase RTT109 (Candida albicans (strain SC5314 / ATCC MYA-2876)), …; purified Rtt109/Vps75, 4 h; inhibition, % at 34.9 µM; 0.16% of 330,000 active;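 active = inhibition of at least 50% in every replicate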
# FGF22 binding: binders of human FGF22 protein, primary screen, FGF22 synaptogenesis inhibitor project, biophysical, thermal shift, single point. Fibroblast growth factor 22 (Homo sapiens), Q9HCT0. recombinant FGF22 thermal shift, SYPRO orange fluorescence; percent of sucrose octasulfate shift, DMSO zero. activity (Tm shift, normalised), % at 9.99 µM. 1.5% of 340,000 active;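 active = mean Tm shift, scaled 0 neutral to 100 positive control, at about 1.3% or above, every replicate too, limit read from the data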
# Target sequence (Q9HCT0 whole entry, looked up): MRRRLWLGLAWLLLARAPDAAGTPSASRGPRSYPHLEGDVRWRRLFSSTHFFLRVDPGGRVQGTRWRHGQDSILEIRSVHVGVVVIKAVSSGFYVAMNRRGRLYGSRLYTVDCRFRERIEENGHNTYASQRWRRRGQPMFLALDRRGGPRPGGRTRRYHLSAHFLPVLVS
# Yeast cmpd fluor: counter-screen for efflux pump inhibitors: compound fluorescence; fluorescence ratio to DMSO, % at 10 µM; S. cerevisiae AD/pABC3, flow cytometry; AID 588517; shares compounds with Efflux pump mplx; 4% of 1,700 active;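 active = fluorescence ratio to DMSO above its plate's cutoff, the plate mean ratio plus 5 SD, cut at about 210% in these data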;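 note: unstained yeast with no Nile Red so the signal is compound autofluorescence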
# CaMdr1 efflux inh: inhibitors of Candida albicans Mdr1 efflux, confirmation, flow cytometry, singleplex, Cherry Pick1 set | shares compounds with Efflux pump mplx | S. cerevisiae AD/CaMDR1, Nile Red efflux | inhibition, % at 10 µM | 1% of 1,700 active | AID 588518, 2011; in the data active = inhibition above about 26%;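 note: 0% = DMSO vehicle and 100% = reference inhibitor; higher means more Nile Red retained so more efflux inhibition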
# Cdr2 pump inh: inhibitors of Candida albicans Cdr2 efflux pump, confirmation, S. cerevisiae AD/CaCDR2, flow cytometry, cherry pick 1, singleplex | shares compounds with Efflux pump mplx | Nile Red retention | Nile Red retention ratio vs DMSO, % at 10 µM | 4% of 1,700 active; in the data active = Nile Red retention ratio vs DMSO above about 190%;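 note: higher ratio means more blocking of Cdr2 efflux of the dye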
# CaCdr1 efflux inh: inhibitors of Candida albicans Cdr1 efflux pump, confirmation, S. cerevisiae AD/CaCDR1, flow cytometry, cherry pick 1, singleplex. Nile Red efflux. inhibition, % at 10 µM. 1% of 1,700 active. AID 588522, 2011. shares compounds with Efflux pump mplx;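 active = inhibition above the screen-wide mean plus twice its standard deviation, cut at about 32% in these data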
# The depositor's hits bear a star; nt = no result shown.
SMILES,ASAP1 inh,Efflux pump mplx,ARFGAP1 inhibitor,Rtt109 Vps75,FGF22 binding,Yeast cmpd fluor,CaMdr1 efflux inh,Cdr2 pump inh,CaCdr1 efflux inh
O=C(c1ccoc1)N1CCC2(CC1)Oc1ccc(Cl)cc1C(=O)C21CC(c2ccc(Cl)cc2)=NO1 (stereo unspecified),4.1,0.3,-1.8,-2.7,nt,102.6,-0.1,94.4,0.0
CC(C)NC(=O)N(C)C[C@H]1Oc2c(NC(=O)Nc3ccc4c(c3)OCO4)cccc2C(=O)N([C@H](C)CO)C[C@@H]1C,0.4,0.0,3.0,9.6,-0.1,99.0,-0.2,100.7,0.0
CCOc1ccc(Oc2ccc(S(=O)(=O)N3CCOCC3)cc2NC(=O)C2=COCCO2)cc1,-13.9,0.0,-8.6,19.5,-0.3,nt,nt,nt,nt
C[C@@H]1CN([C@@H](C)CO)C(=O)c2cccc(NC(=O)c3ccc(-c4nccs4)cc3)c2O[C@@H]1CN(C)Cc1ccc(Cl)c(Cl)c1,nt,nt,nt,nt,0.0,nt,nt,nt,nt
C=CCNC(=O)NC(=O)COC(=O)/C(C#N)=C/c1cc(C)n(CC(C)C)c1C,14.9,2.4*,-3.4,-5.2,nt,100.0,-0.4,102.2,0.0
COc1cccc(C(=O)COc2ccc3c(C)c(Cc4ccccc4)c(=O)oc3c2)c1,-17.8,7.5*,-1.9,13.6,0.1,103.0,0.0,95.6,0.0
Cc1c(/C=N/O)c2ccccn2c1C(=O)c1ccc(F)cc1,-4.0,1.7*,2.4,3.6,0.0,96.2,-0.3,96.3,-0.1
C[C@@H]1CN([C@@H](C)CO)C(=O)c2cc(C#Cc3ccccc3F)cnc2O[C@H]1CN(C)S(=O)(=O)c1ccccc1,nt,nt,nt,nt,0.3,nt,nt,nt,nt
C=CCn1c(=O)/c(=C\c2ccsc2)s/c1=C(/C#N)C(=O)NCCN1CCOCC1,nt,-0.1,nt,-2.1,nt,nt,nt,nt,nt
C/C=C/c1ccc2c(c1)O[C@@H](CN(C)C(=O)Nc1cc(F)ccc1F)[C@H](C)CN([C@H](C)CO)S2(=O)=O,nt,nt,nt,nt,-0.4,nt,nt,nt,nt
COc1ccccc1CCNC(=O)Cn1c(=O)oc2ccccc21,-6.3,0.5,-1.5,-1.5,0.2,nt,nt,nt,nt
COc1ccc(/C(O)=C2\C(=O)C(=O)N(CCN(C)C)C2c2cccc(OC)c2OC)cc1 (stereo unspecified),4.6,6.5*,15.9,-7.0,nt,101.1,-0.3,98.1,-0.1
COCCN1Cc2cccc(C(=O)Nc3cccc(-c4nc5ccccc5[nH]4)c3)c2C1=O,5.5,0.1,0.6,-4.8,0.0,nt,nt,nt,nt
COc1ccc(CN(C(=O)c2snc(C(N)=O)c2N)C(C(=O)NC2CCCC2)c2ccc(OC)cc2)cc1 (stereo unspecified),3.0,-0.4,13.0,-1.8,-0.4,nt,nt,nt,nt
CCN(CC)c1ccc(C(=O)NNC(=O)CCNC(=O)c2ccccc2)cc1,-10.8,0.3,-9.5,-3.0,-0.1,nt,nt,nt,nt
COc1ccccc1N1CCN(C(=O)c2cc(-c3cccs3)on2)CC1,10.4,0.7*,4.3,16.4,nt,100.0,-0.1,122.6,0.1
O=C(CSc1nnc(Cc2cccs2)n1-c1ccccc1)Nc1ccc2c(c1)OCCO2,0.4,-0.1,-14.5,-7.8,nt,126.1,1.7,112.0,0.6
COCC(=O)N(C)C[C@@H]1Oc2cc(C#Cc3ccccc3)ccc2S(=O)(=O)N([C@@H](C)CO)C[C@@H]1C,nt,nt,nt,nt,-1.0,nt,nt,nt,nt
COC(=O)[C@@]12CCCN1[C@H](c1ccc(SC3CCCCC3)cc1)[C@H]1C(=O)N(C)C(=O)[C@H]12,2.2,-0.1,14.9,-7.1,-0.1,nt,nt,nt,nt
O=C(COC(=O)Cn1ccc(=O)[nH]c1=O)Nc1ccc(F)cc1,-0.9,0.3,-2.2,-2.2,-0.4,nt,nt,nt,nt
Cc1ccc2oc(C(=O)N3CCC(O)(c4cccc(C(F)(F)F)c4)CC3)c(C)c2c1,1.6,0.5*,-1.7,2.8,-0.1,114.3,0.1,116.4,0.1
O=C(c1ccoc1)N1CCC2(CC1)Oc1ccc(F)cc1C(=O)C21CC(c2ccc(Cl)cc2)=NO1 (stereo unspecified),-1.2,5.5*,1.8,-1.0,-0.1,106.7,6.5,110.3,52.9*
Cc1ccc(-n2nc3c(=O)n(CC(=O)NCCc4cccs4)nc(C)c3c2C)cc1,-1.9,-0.1,1.6,2.6,-0.2,97.6,-0.1,98.5,0.0
O=C(NC(=Nc1nc2ccccc2o1)NC(=O)c1ccccc1)c1ccccc1,-8.2,1.2*,-9.4,-2.2,nt,101.8,0.5,126.8,0.6
COc1ccc(Cn2c(-c3ccccc3)nc3c(c(=O)c4ccccc4n3C)c2=O)cc1,-0.3,1.1*,-4.9,-6.8,nt,110.0,0.1,118.7,-0.1
SMILES,ASAP1 inh,Efflux pump mplx,ARFGAP1 inhibitor,Rtt109 Vps75,FGF22 binding,Yeast cmpd fluor,CaMdr1 efflux inh,Cdr2 pump inh,CaCdr1 efflux inh
O=C(Nc1ccccc1-c1nnc(SCc2ccc(Cl)cc2)o1)c1ccccc1,5.6,0.5*,7.3,-4.3,nt,99.8,0.1,118.4,0.4
CSc1cccc(NS(=O)(=O)c2cn(C)cn2)c1,-1.8,1.3*,11.9,29.6,0.3,98.6,-0.3,80.3,0.0
O=C(Cc1cccs1)N1CCN=C1SCc1ccccc1Cl,6.6,1.0*,-4.8,3.5,0.2,93.5,-0.3,102.9,10.3
COc1ccc(N(CC(=O)Nc2ccccc2C(=O)N2CCOCC2)S(=O)(=O)c2ccc(F)cc2)cc1,-7.3,-0.2,4.3,-3.2,nt,nt,nt,nt,nt
COc1ccccc1C(=O)Nc1ccc(C2=NNC(=O)CC2C)cc1 (stereo unspecified),-4.5,1.0*,9.0,-6.6,nt,98.6,-0.2,107.8,0.0
COc1cc(SC)ccc1C(=O)Nc1nccs1,-5.5,1.0*,9.3,7.8,0.1,107.8,-0.1,95.6,-0.1
Cc1cccc(C)c1NC(=O)COn1nnc2ccc(C(F)(F)F)cc21,-7.8,0.1,-2.1,1.8,0.0,nt,nt,nt,nt
O=C(CNC(=O)c1cccs1)N/N=C/c1ccco1,-2.5,0.1,10.9,-9.9,-0.3,nt,nt,nt,nt
